Columns and labels:
Mus musculus [1] = assay: Biodistribution of intravenously injected [131I]-labeled compound in liver of BDF1 female mice bearing subcutaneous Lewis lung carcinoma after 24 hours; assay type: ADME, organism-based; conditions: in vivo, iv
In short: (§1)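 Female BDF1 mice bearing subcutaneous Lewis lung carcinoma received a single intravenous dose of 0.5-1.8 μg of the 131I-labeled nucleoside (55-110 kBq). They were sacrificed at set times, and tissues were weighed wet and γ-counted. Activity is expressed as percent of injected dose per gram of wet tissue, given as mean ± standard deviation for six animals.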

Mus musculus [2] = assay: Biodistribution of intravenously injected [131I]-labeled compound in gut of BDF1 female mice bearing subcutaneous Lewis lung carcinoma after 2 hours; assay type: ADME, organism-based; conditions: in vivo, iv; in short: as §1
Mus musculus [3] = species on record: Mus musculus; assay: Other urinary compounds observed in BDF1 female mice bearing lewis lung tumor after 2-3 hr of injected [131I]-compound; assay type: functional, tissue-based; conditions: Urine
Mus musculus [4] = assay: Biodistribution of intravenously injected [131I]-labeled compound in bone of BDF1 female mice bearing subcutaneous Lewis lung carcinoma after 24 hours; assay type: ADME, organism-based, Bone element; conditions: in vivo, iv; in short: as §1
Mus musculus [5] = assay: Biodistribution of intravenously injected [131I]-labeled compound in stomach of BDF1 female mice bearing subcutaneous Lewis lung carcinoma after 4 hours; assay type: ADME, organism-based; conditions: in vivo, iv
In short: (§2)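 Female BDF1 mice with subcutaneous Lewis lung carcinoma given i.v. 0.5-1.8 μg of 131I-labeled nucleoside (55-110 kBq). Killed at set times. Tissues weighed wet and γ-counted. Radioactivity expressed as percent injected dose per gram wet tissue, mean ± SD of six animals.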

Mus musculus [6] = assay: Biodistribution of intravenously injected [131I]-labeled compound in stomach of BDF1 female mice bearing subcutaneous Lewis lung carcinoma after 2 hours; assay type: ADME, organism-based; conditions: in vivo, iv; in short: as §2
Mus musculus [7] = species on record: Mus musculus; assay: Urinary [131I]5-iodouracil observed in BDF1 female mice bearing lewis lung tumor after 6-7 hr of injected [131I]-compound; assay type: functional, tissue-based; conditions: Urine
Mus musculus [8] = assay: Biodistribution of intravenously injected [131I]-labeled compound in liver of BDF1 female mice bearing subcutaneous Lewis lung carcinoma after 0.50 hours; assay type: ADME, organism-based; conditions: in vivo, iv, 0.5 h; in short: as §1
Mus musculus [9] = assay: Biodistribution of intravenously injected [131I]-labeled compound in kidney of BDF1 female mice bearing subcutaneous Lewis lung carcinoma after 4 hours; assay type: ADME, organism-based; conditions: in vivo, iv; in short: as §1
Mus musculus [10] = assay: Biodistribution of intravenously injected [131I]-labeled compound in muscle of BDF1 female mice bearing subcutaneous Lewis lung carcinoma after 4 hours; assay type: ADME, organism-based, Muscle tissue; conditions: in vivo, iv; in short: as §2
Mus musculus [11] = assay: Biodistribution of intravenously injected [131I]-labeled compound in muscle of BDF1 female mice bearing subcutaneous Lewis lung carcinoma after 0.5 hours; assay type: ADME, organism-based, Muscle tissue; conditions: in vivo, iv; in short: as §1
Mus musculus [12] = assay: Biodistribution of intravenously injected [131I]-labeled compound in spleen of BDF1 female mice bearing subcutaneous Lewis lung carcinoma after 2 hours; assay type: ADME, organism-based; conditions: in vivo, iv; in short: as §2
Mus musculus [13] = assay: Biodistribution of intravenously injected [131I]-labeled compound in gut of BDF1 female mice bearing subcutaneous Lewis lung carcinoma after 1 hours; assay type: ADME, organism-based; conditions: in vivo, iv; in short: as §1
Mus musculus [14] = species on record: Mus musculus; assay: Urinary iodide observed in BDF1 female mice bearing lewis lung tumor after 24 hr of injected [131I]-compound; assay type: functional, tissue-based; conditions: Urine
Mus musculus [15] = assay: Biodistribution of intravenously injected [131I]-labeled compound in liver of BDF1 female mice bearing subcutaneous Lewis lung carcinoma after 1 hours; assay type: ADME, organism-based; conditions: in vivo, iv; in short: as §1
Mus musculus [16] = assay: Biodistribution of intravenously injected [131I]-labeled compound in stomach of BDF1 female mice bearing subcutaneous Lewis lung carcinoma after 8 hours; assay type: ADME, organism-based; conditions: in vivo, iv; in short: as §2
Mus musculus [17] = assay: Biodistribution of intravenously injected [131I]-labeled compound in lung of BDF1 female mice bearing subcutaneous Lewis lung carcinoma after 2 hours; assay type: ADME, organism-based; conditions: in vivo, iv; in short: as §1
Mus musculus [18] = species on record: Mus musculus; assay: Urinary [131I]5-iodouracil observed in BDF1 female mice bearing lewis lung tumor after 2-3 h of injected [131I]-compound; assay type: functional, tissue-based; conditions: Urine
Mus musculus [19] = assay: Biodistribution of intravenously injected [131I]-labeled compound in kidney of BDF1 female mice bearing subcutaneous Lewis lung carcinoma after 0.5 hours; assay type: ADME, organism-based; conditions: in vivo, iv; in short: as §1
Mus musculus [20] = assay: Biodistribution of intravenously injected [131I]-labeled compound in skin of BDF1 female mice bearing subcutaneous Lewis lung carcinoma after 0.25 hours; assay type: ADME, organism-based, Zone of skin; conditions: in vivo, iv; in short: as §2
Mus musculus [21] = assay: Biodistribution of intravenously injected [131I]-labeled compound in heart of BDF1 female mice bearing subcutaneous Lewis lung carcinoma after 1 hours; assay type: ADME, organism-based; conditions: in vivo, iv; in short: as §1
Mus musculus [22] = assay: Biodistribution of intravenously injected [131I]-labeled compound in liver of BDF1 female mice bearing subcutaneous Lewis lung carcinoma after 0.25 hours; assay type: ADME, organism-based; conditions: in vivo, iv; in short: as §1
Mus musculus [23] = assay: Biodistribution of intravenously injected [82Br]-labeled compound in spleen of BDF1 female mice bearing subcutaneous Lewis lung carcinoma after 1 hours; assay type: ADME, organism-based; conditions: in vivo, iv
In short: (§3)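 Female BDF1 mice with subcutaneous Lewis lung carcinoma given an iv injection of [82Br]-labelled nucleoside, 47-130 μg carrying 20-60 kBq 82Br. Tissues were excised, weighed wet and γ-counted. Values are percent injected dose per gram of wet tissue, mean ± standard deviation of six animals, with organ-to-tumour ratios derived.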

Mus musculus [24] = assay: Biodistribution of intravenously injected [82Br]-labeled compound in gut of BDF1 female mice bearing subcutaneous Lewis lung carcinoma after 0.25 hours; assay type: ADME, organism-based; conditions: in vivo, iv
In short: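 82Br-labeled nucleoside given intravenously to female BDF1 mice bearing subcutaneous Lewis lung carcinoma, at 47-130 μg carrying 20-60 kBq. Mice sacrificed at each time point. Wet-weighed tissues γ-counted. Values are percent injected dose per gram wet tissue, mean ± SD, n = 6.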

Mus musculus [25] = assay: Biodistribution of intravenously injected [82Br]-labeled compound in heart of BDF1 female mice bearing subcutaneous Lewis lung carcinoma after 1 hours; assay type: ADME, organism-based; conditions: in vivo, iv; in short: as §3
Mus musculus [26] = assay: Biodistribution of intravenously injected [82Br]-labeled compound in skin of BDF1 female mice bearing subcutaneous Lewis lung carcinoma after 4 hours; assay type: ADME, organism-based, Zone of skin; conditions: in vivo, iv; in short: as §3
Mus musculus [27] = assay: Biodistribution of intravenously injected [82Br]-labeled compound in kidney of BDF1 female mice bearing subcutaneous Lewis lung carcinoma after 0.25 hours; assay type: ADME, organism-based; conditions: in vivo, iv; in short: as §3
Mus musculus [28] = assay: Biodistribution of intravenously injected [82Br]-labeled compound in kidney of BDF1 female mice bearing subcutaneous Lewis lung carcinoma after 4 hours; assay type: ADME, organism-based; conditions: in vivo, iv; in short: as §3
Mus musculus [29] = assay: Biodistribution of intravenously injected [82Br]-labeled compound in skin of BDF1 female mice bearing subcutaneous Lewis lung carcinoma after 1 hours; assay type: ADME, organism-based, Zone of skin; conditions: in vivo, iv; in short: as §3
Mus musculus [30] = assay: Biodistribution of intravenously injected [82Br]-labeled compound in stomach of BDF1 female mice bearing subcutaneous Lewis lung carcinoma after 24 hours; assay type: ADME, organism-based; conditions: in vivo, iv
Mus musculus [31] = assay: Biodistribution of intravenously injected [82Br]-labeled compound in heart of BDF1 female mice bearing subcutaneous Lewis lung carcinoma after 8 hours; assay type: ADME, organism-based; conditions: in vivo, iv; in short: as §3
Mus musculus [32] = assay: Biodistribution of intravenously injected [82Br]-labeled compound in spleen of BDF1 female mice bearing subcutaneous Lewis lung carcinoma after 24 hours; assay type: ADME, organism-based; conditions: in vivo, iv
Mus musculus [33] = assay: Biodistribution of intravenously injected [82Br]-labeled compound in stomach of BDF1 female mice bearing subcutaneous Lewis lung carcinoma after 8 hours; assay type: ADME, organism-based; conditions: in vivo, iv
Mus musculus [34] = assay: Biodistribution of intravenously injected [82Br]-labeled compound in tumor of BDF1 female mice bearing subcutaneous Lewis lung carcinoma after 4 hr; assay type: ADME, organism-based; conditions: in vivo, iv
Mus musculus [35] = assay: Biodistribution of intravenously injected [82Br]-labeled compound in gut of BDF1 female mice bearing subcutaneous Lewis lung carcinoma after 8 hours; assay type: ADME, organism-based; conditions: in vivo, iv; in short: as §3
Mus musculus [36] = assay: Biodistribution of intravenously injected [82Br]-labeled compound in spleen of BDF1 female mice bearing subcutaneous Lewis lung carcinoma after 4 hours; assay type: ADME, organism-based; conditions: in vivo, iv
Mus musculus [37] = assay: Biodistribution of intravenously injected [82Br]-labeled compound in liver of BDF1 female mice bearing subcutaneous Lewis lung carcinoma after 2 hours; assay type: ADME, organism-based; conditions: in vivo, iv; in short: as §3
Mus musculus [38] = assay: Biodistribution of intravenously injected [82Br]-labeled compound in skin of BDF1 female mice bearing subcutaneous Lewis lung carcinoma after 24 hours; assay type: ADME, organism-based, Zone of skin; conditions: in vivo, iv; in short: as §3
Mus musculus [39] = assay: Biodistribution of intravenously injected [82Br]-labeled compound in muscle of BDF1 female mice bearing subcutaneous Lewis lung carcinoma after 24 hours; assay type: ADME, organism-based, Muscle tissue; conditions: in vivo, iv; in short: as §3

With `O=c1[nH]c(=O)n([C@@H]2O[C@H](CO)[C@@H](O)[C@H]2F)cc1I` as the compound, how does the Injected dose/g (Mus musculus [1]) read?
Its Injected dose/g is 0.1%.

And the Injected dose/g (Mus musculus [2])?
The Injected dose/g was 1.9%.

And the Radioactive constituents (Mus musculus [3])?
Its Radioactive constituents is 3.5%.

And the Injected dose/g (Mus musculus [4])?
Its Injected dose/g is 0.07%.

And the Injected dose/g (Mus musculus [5])?
The Injected dose/g was 5.7%.

What about the Injected dose/g (Mus musculus [6]) of the same compound?
The Injected dose/g was 4%.

What about the Radioactive constituents (Mus musculus [7]) of the same compound?
Its Radioactive constituents is 0%.

What about the Injected dose/g (Mus musculus [8]) of the same compound?
The Injected dose/g was 4.6%.

What about the Injected dose/g (Mus musculus [9]) of the same compound?
Its Injected dose/g is 7.3%.

What about the Injected dose/g (Mus musculus [10]) of the same compound?
The Injected dose/g was 1.3%.

What about the Injected dose/g (Mus musculus [11]) of the same compound?
The Injected dose/g was 2%.

And the Injected dose/g (Mus musculus [12])?
Its Injected dose/g is 1.8%.

And the Injected dose/g (Mus musculus [13])?
The Injected dose/g was 2.5%.

And the Radioactive constituents (Mus musculus [14])?
Its Radioactive constituents is 62.6%.

What about the Injected dose/g (Mus musculus [15]) of the same compound?
The Injected dose/g was 3.6%.

What about the Injected dose/g (Mus musculus [16]) of the same compound?
Its Injected dose/g is 5.3%.

What about the Injected dose/g (Mus musculus [17]) of the same compound?
The Injected dose/g was 5.1%.

What about the Radioactive constituents (Mus musculus [18]) of the same compound?
Its Radioactive constituents is 0%.

What about the Injected dose/g (Mus musculus [19]) of the same compound?
Its Injected dose/g is 18.5%.

What about the Injected dose/g (Mus musculus [20]) of the same compound?
Its Injected dose/g is 5.2%.

What about the Injected dose/g (Mus musculus [21]) of the same compound?
The Injected dose/g was 5.8%.

And the Injected dose/g (Mus musculus [22])?
Its Injected dose/g is 5.3%.

Which Injected dose/g (Mus musculus [23]) does the source give for `O=c1[nH]c(=O)n([C@H]2O[C@@H](CO)[C@H](O)[C@H]2F)cc1Br` here?
Its Injected dose/g is 0.38%.

And the Injected dose/g (Mus musculus [24])?
Its Injected dose/g is 1.19%.

What about the Injected dose/g (Mus musculus [25]) of the same compound?
Its Injected dose/g is 0.44%.

What about the Injected dose/g (Mus musculus [26]) of the same compound?
The Injected dose/g was 0.31%.

And the Injected dose/g (Mus musculus [27])?
The Injected dose/g was 7.69%.

And the Injected dose/g (Mus musculus [28])?
Its Injected dose/g is 0.48%.

And the Injected dose/g (Mus musculus [29])?
The Injected dose/g was 0.45%.

And the Injected dose/g (Mus musculus [30])?
The Injected dose/g was 0.34%.

And the Injected dose/g (Mus musculus [31])?
Its Injected dose/g is 0.45%.

And the Injected dose/g (Mus musculus [32])?
The Injected dose/g was 0.24%.

What about the Injected dose/g (Mus musculus [33]) of the same compound?
Its Injected dose/g is 0.53%.

And the Injected dose/g (Mus musculus [34])?
The Injected dose/g was 0.37%.

What about the Injected dose/g (Mus musculus [35]) of the same compound?
Its Injected dose/g is 0.33%.

What about the Injected dose/g (Mus musculus [36]) of the same compound?
Its Injected dose/g is 0.28%.

What about the Injected dose/g (Mus musculus [37]) of the same compound?
Its Injected dose/g is 0.32%.

And the Injected dose/g (Mus musculus [38])?
The Injected dose/g was 0.22%.

And the Injected dose/g (Mus musculus [39])?
Its Injected dose/g is 0.09%.
